High-throughput results deposited in PubChem by several laboratories.
In the library only some 2.5% were active in any assay of this set; here they are far more common.
TbMetRS inhib = Trypanosoma brucei MetRS inhibition. purified T. brucei MetRS, ATP depletion, Kinase-Glo luminescence. inhibition, % at 11.9 µM. 360,000 tested, 0.4% active;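 active means inhibition above a per-plate cutoff of the control wells' mean inhibition plus 3 SD, cut at about 5.5% in these data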;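 further: 0% = DMSO wells median and 100% = median of wells with control inhibitor compound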
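Dosing: 11.9 µM single point; system: parasite MetRS enzyme; technique: luminescence of leftover ATP; times: 15 min enzyme-compound preincubation, 2 h reaction, 10 min detection, 25 °C; replicates: each compound tested once; read-out basis: percent inhibition relative to median high and low control wells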
NLRP3 yeast inh = blocks the NALP3 inflammasome reconstituted in yeast | Yeast reconstituted NLRP3/ASC/caspase-1, beta-gal luminescence, 24 h | inhibition, % at 10 µM | 330,000 tested, 0.39% active;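 active means inhibition of 50% or more; inactive means inhibition below 50%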;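 further: plate controls were induced DMSO wells for no effect and uninduced yeast grown without galactose for full effect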
Bfl-1 A1 inh = inhibitors of the anti-apoptotic protein A1, read as caspase activation; caspase activation, % (concentration not given with the values); 330,000 tested, 0.066% active; AID 2462; MEF A1-2A-BIM cells, Caspase-Glo 3/7 luminescence, 3 h; percent of clofoctol response, vehicle zero;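 active means over half of replicate activation scores above 10%, or exactly half above 10 with the replicate mean above 10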
NALP1 inh = blocks the NALP1 inflammasome reconstituted in yeast; inhibition, % at 10 µM; 280,000 tested, 0.61% active; S. cerevisiae NALP1/ASC/caspase-1 growth, X-gal OD620, 72 h; AID 2071; in the data active means inhibition mostly above about 24%, no sharp cut-off; inactive means mostly below about 32%
MC4R ag barr = activates human MC4R beta-arrestin recruitment; U2OS MC4R beta-arrestin complementation, luminescence; percent of melanotan II response, DMSO zero; activation, % at 8.9 µM; 360,000 tested, 0.98% active; AID 540308;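 active means activation above a per-plate cutoff, the mean activation of sample wells on that plate plus 3 SD, cut at about 8% in these data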
Target sequence (P32245 whole entry, looked up): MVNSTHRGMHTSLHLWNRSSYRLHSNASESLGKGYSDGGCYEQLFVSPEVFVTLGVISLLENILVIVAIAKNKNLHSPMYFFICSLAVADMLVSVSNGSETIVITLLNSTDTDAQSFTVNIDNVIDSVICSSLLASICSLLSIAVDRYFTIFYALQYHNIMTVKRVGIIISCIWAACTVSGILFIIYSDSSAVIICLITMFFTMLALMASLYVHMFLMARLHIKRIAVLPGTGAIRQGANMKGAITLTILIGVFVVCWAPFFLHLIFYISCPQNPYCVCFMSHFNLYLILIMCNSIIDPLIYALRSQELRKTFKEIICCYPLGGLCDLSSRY
MC4R antagonist = antagonists of human melanocortin 4 receptor (MC4R) | P32245 | MC4R-expressing cells, MTII-stimulated cAMP, LANCE TR-FRET | inhibition, % at 6.5 µM | 360,000 tested, 0.48% active;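 active means inhibition above its plate's cutoff, the mean of tested wells on that plate plus 3 SD, cut at about 29% in these data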;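 further: 0% = Melanotan II alone and 100% = Melanotan II plus saturating MCL0020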
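Material: human MC4R-expressing U2OS cells. Probe or stimulus: Melanotan II challenge. Dosing: 6.5 µM single dose. Times: 30-min compound, 1-h challenge, 1-h detection, room temperature. Technique: TR-FRET with Eu-cAMP and labeled anti-cAMP, 671 nm. Replication: singlicate.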
MC4R barr conf = human MC4R beta-arrestin agonism confirmation; 2,400 tested, 31% active; shares compounds with MC4R ag barr; activation, % at 8.9 µM; AID 602192; U2OS MC4R beta-arrestin recruitment, luminescence; scaled DMSO 0%, Melanotan II 100%;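 active means mean activation across replicates above the hit cutoff set in the earlier primary screen, cut at about 8% in these data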
MOR-DOR barr ag = OPRM1-OPRD1 heterodimer agonism counter-screen; shares compounds with MC4R ag barr; U2OS PathHunter beta-arrestin, beta-gal luminescence; percent of deltorphin B response, DMSO zero; activation, % at 9.2 µM; 2,400 tested, 5.8% active; AID 602194;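 active means mean activation across replicates exceeds the hit threshold derived in the earlier primary screen, cut at about 18% in these data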;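 further: 100% = deltorphin B at 0.9 µM final and 0% = DMSO alone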
Active calls of the source: *; · = not tested or not shown.

SMILES	TbMetRS inhib	NLRP3 yeast inh	Bfl-1 A1 inh	NALP1 inh	MC4R ag barr	MC4R antagonist	MC4R barr conf	MOR-DOR barr ag
CN1CCN(C(=O)CCCOc2ccc(Cl)cc2Cl)CC1	2	9	0	-13	0	-3	·	·
COc1ccc(-c2cc(NC(C)=O)c3ncc(-c4cccc(C(F)(F)F)c4)n3c2)c(OC)c1	0	·	·	·	26*	1	25*	3
COc1cc(/C=C2\CC/C(=C\c3cc(OC)c(O)c(OC)c3)C2=O)cc(OC)c1O	0	-1	0	22	21*	-8	56*	35*
CCc1ccc(C2CC(c3ccccc3Cl)Nc3nc(N)nn32)cc1 (stereo not drawn)	0	14	0	37	19*	7	14*	4
Cc1cccc(C(=O)N2CCCC(CCC(=O)N3CCN(c4ccccn4)CC3)C2)c1C (stereo not drawn)	0	12	0	10	1	1	·	·
COc1cccc(-c2cnc(C(O)c3ccccc3)[nH]2)c1 (stereo not drawn)	0	·	·	·	-3	6	·	·
Cc1nc2c3ccccc3nc(SCC(=O)N3CC(C)CC(C)C3)n2n1 (stereo not drawn)	0	9	1	13	-2	-1	·	·
C=C(C)c1cccc(C(C)(C)NC(=O)N2CCN(C(=O)OCC)CC2)c1	0	·	·	·	0	10	·	·
Cc1c(CCOC(=O)CC23CC4CC(CC(C)(C4)C2)C3)sc[n+]1CC(=O)c1ccccc1	-1	10	0	1	9.8*	-4	20*	5
O=C(COc1ccc(-n2cnnn2)cc1)Nc1cc(Cl)cc(Cl)c1	-1	19	·	·	17*	0	5	8
Cc1cc(C)c2cc(C(=O)N3CCN(c4ncccc4C(F)(F)F)CC3)[nH]c2c1	-1	20	1	14	12*	6	1	4
CCc1ccc2nc(N(CCCN(C)C)C(=O)c3ccc(C(=O)c4ccccc4)cc3)sc2c1	0	13	0	29	5	7	·	·
COCCNC(=O)C1CCCN(C(=O)c2nc(C)oc2C)CC1 (stereo not drawn)	0	·	·	·	2	-6	·	·
CC(C)c1nc2cc(C(=O)N3CCNC(=O)C3c3ccc(F)cc3)ccc2o1 (stereo not drawn)	0	6	2	6	-1	4	·	·
COc1ccc(/C=N/NC(=O)c2ccc(COc3ccccc3Cl)o2)cc1	0	18	-2	18	9.9*	6	6	4
Cn1c(=O)c2c(ncn2CC(=O)OCC(=O)c2ccc(OC(F)F)cc2OC(F)F)n(C)c1=O	0	·	·	·	-1	16	·	·
CC(=O)c1ccc(S(=O)(=O)N(C)CCCC(=O)N2CCN(c3ncccn3)CC2)cc1	0	17	1	·	-1	1	·	·
CCOC(=O)N1CCN(C(=O)/C(=C/c2cccs2)NC(=O)c2ccc(OC)c(OC)c2)CC1	-1	-6	0	-2	-1	1	·	·
COc1cc2c(cc1NC(=O)c1cccc([N+](=O)[O-])c1)oc1ccccc12	-1	16	1	·	22*	-23	31*	47*
Cn1c(-c2ccccc2)cc(=NNS(C)(=O)=O)c2cc(S(=O)(=O)O)ccc21	0	·	·	·	-2	-4	·	·
CC1(NC(=O)Cc2csc(-c3ccc(Cl)cc3)n2)CCS(=O)(=O)C1 (stereo not drawn)	0	7	0	·	-1	5	·	·
O=C(Nc1ccc(N2CCN(c3ccc(O)cc3)CC2)cc1)Oc1ccccc1	1	10	0	-2	26*	-7	-3	3
O=C(c1cccs1)N1C[C@@H](n2cc(C3CC3)nn2)[C@H](O)C[C@@H]1c1ccccc1	0	·	·	·	2	2	·	·
N#Cc1ccc(-c2cccnc2)nc1SCc1ccc(Cl)cc1Cl	-1	5	0	5	18*	-14	6	4
Clc1ccc(CSc2cnnc3ccccc23)cc1Cl	0	·	·	·	13*	-9	3	3
SMILES	TbMetRS inhib	NLRP3 yeast inh	Bfl-1 A1 inh	NALP1 inh	MC4R ag barr	MC4R antagonist	MC4R barr conf	MOR-DOR barr ag
CCOC(=O)C1=C(C)N(C)C(=S)NC1c1c(OCC)ccc2ccccc12 (stereo not drawn)	-2	20	0	9	21*	-1	-1	6
CC(=O)Nc1cc(-c2ccc(C(=O)N3CCOCC3)cc2)cn2c(-c3ccccc3)cnc12	0	·	·	·	25*	7	19*	1
Cc1ccc(S(=O)(=O)NCCNc2ccc(Br)c(C)c2)cc1	0	15	0	·	18*	2	4	7
Cc1nc(NC(=O)c2ccco2)sc1-c1csc(Nc2ccc(Cl)cc2)n1	0	13	-1	3	10*	21	9.1*	5
CC(=O)Nc1cc(-c2ccccc2)cn2c(-c3cccc(C(C)=O)c3)cnc12	0	·	·	·	21*	6	20*	3
COc1ccccc1S(=O)(=O)N(C)C[C@H]1OCc2cnnn2CCCC(=O)N([C@@H](C)CO)C[C@@H]1C	-1	·	·	·	-1	7	·	·
O=c1cc(/C=C/c2ccccc2)oc2c1ccc1ccccc12	0	19	0	34	29*	6	16*	4
Cc1cc(C(=O)Nc2sc3c(c2C#N)CCCCC3)cs1	-1	11	-7	3	14*	9	-2	3
COc1ccccc1N(C)S(=O)(=O)c1ccc(C(=O)N(C)Cc2ccc(OC(F)F)cc2)cc1	0	9	·	·	-3	-5	·	·
O=C(CN(Cc1ccccc1)S(=O)(=O)c1cccc(C(F)(F)F)c1)NC1CCCCC1	1	-2	1	30	12*	4	0	5
CS(=O)(=O)c1nc(-c2ccc(F)cc2)cc(C(F)(F)F)n1	-1	·	·	25	-2	12	·	·
